Marks after values point to notes of the source that are not given here.
Legend:
[1] = LSZ102 clinical pharmacokinetics; type: in vivo, human
ER protein = assay: Paired biopsy ER protein by IHC; type: in vivo, human; settings: cycle 1 day 15, single agent
[2] = test system: ER-positive breast cancer; assay: Investigator-assessed clinical response; type: in vivo, human
How it was run: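 Local investigator assessed response per RECIST v1.1 in all participants receiving ≥1 dose. ORR = confirmed CR+PR. CBR = CR+PR plus SD or non-CR/non-PD maintained ≥24 weeks. PFS was estimated by Kaplan–Meier. Data were grouped by total daily dose, pooling fed, fasted and food-independent dosing.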

[3] = test system: adults with ER-positive breast cancer; assay: Dose-limiting toxicities in the first 28-day treatment cycle; type: in vivo, human
[4] = test system: adults with ER-positive breast cancer; assay: Adverse events, serious AEs, deaths, discontinuations; type: in vivo, human
How it was run: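 Open-label phase I/Ib escalation in adults with ER-positive advanced breast cancer. Oral test compound was given once or twice daily, alone or with one of two partner agents, in continuous 28-day cycles. AEs were defined and graded per CTCAE v4.03. The safety set was treated participants with ≥1 valid postbaseline safety assessment. Fed/fasted data were pooled.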

[5] = cited from earlier work

CC(F)(F)c1cc(F)ccc1-c1sc2cc(O)ccc2c1Oc1ccc(/C=C/C(=O)O)cc1 [LSZ102]
Time to Cmax ([1]; discussion summary): approximately 2 hours | Median time to maximum concentration (Cmax) ([1]; fasted conditions): 2 to 3 h | Biopsy ER H-score change from screening (ER protein): trend toward dose-dependent ER degradation | Discontinuations from study treatment: Progressive disease, n (%) ([2]; human, in vivo): 71 (91.0) n (%) | Clinical benefit rate (CBR) ([2]; whole arm): 7.8% | Objective response rate (ORR) ([2]; whole arm): 1.3% | DLT: ALT increased, participants ([3]; 450 mg QD): 1^b | DLT: AST increased, participants ([3]; 450 mg QD): 1^b | DLT: Vomiting, participants ([3]; 600 mg QD): 1 | DLT: Diarrhea, participants ([3]; 900 mg QD): 2 | DLTs, participants ([3]; first 28-day cycle, whole arm): 5% | Recommended dose for expansion: LSZ102 dose ([3]; in vivo): 450 mg once daily | Participants with ≥ 1 DLT, n (%) ([3]; total daily dose 200 mg, QD (n = 4)): 0 n (%) | Participants with ≥ 1 DLT, n (%) ([3]; total daily dose 400 mg, BID (n = 3)): 0 n (%) | Participants with ≥ 1 DLT, n (%) ([3]; total daily dose 400 mg, QD (n = 6)): 0 n (%) | Participants with ≥ 1 DLT, n (%) ([3]; total daily dose 450 mg, BID (n = 5)): 0 n (%) | Participants with ≥ 1 DLT, n (%) ([3]; total daily dose 600 mg (n = 28), QD (n = 23)): 1 (3.6) n (%) | Participants with ≥ 1 DLT, n (%) ([3]; total daily dose 600 mg, BID (n = 5)): 0 n (%) | Participants with ≥ 1 DLT, n (%) ([3]; total daily dose 900 mg, QD (n = 6)): 2 (33.3) n (%) | Discontinuations from study treatment: Adverse event, n (%) ([4]; in vivo): 2 (2.6) n (%) | Discontinuations from study treatment: Death, n (%) ([4]; in vivo): 0 n (%) | Deaths on treatment or within 30 days from the last dose, number ([4]; whole arm): 5 | Participants with treatment-related serious AEs, number ([4]; whole arm): 1 | Increase in LSZ102 exposure with a high-fat high-calorie meal [5]: ~2 fold

From article PMC9401512 (Clinical Cancer Research, 2021)
